Assay results published in ChEMBL document CHEMBL1649093, “Phthalazinone pyrazoles as potent, selective, and orally bioavailable inhibitors of Aurora-A kinase” (J Med Chem, 2011).
≈ marks a conversion by molar mass, not a printed value. Calls of active or inactive are those of the source. The rule behind the calls is not given here.

Experiments:
[1] = Selectivity for Aurora A over Aurora B
[2] = system: HCT-116; assay: Cytotoxicity against human HCT116 cells after 5 days by celltiter-glo assay; format: functional, cell-based; details: HCT-116, 120 h
[3] = biological target: Aurora kinase B (Homo sapiens, UniProt Q96GD4); assay: Inhibition of Aurora B by ELISA
Procedure, shortened: (§1)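 ELISA on plates coated with GST fusion carrying histone H3 residues 1-15, blocked with 1 mg/mL I-block. Aurora-A or Aurora-B kinase reacted with compound and 30 μM ATP in kinase buffer with 1 μg/mL I-block; stopped after 40 min with 25 mM EDTA. Phosphorylation read with anti-phospho-histone H3 (Ser10) 6G3 mAb. IC50 from triplicate averages.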

[4] = system: COLO 205; assay: Cytotoxicity against human COLO205 cells; format: functional, cell-based
[5] = system: MCF7; assay: Cytotoxicity against human MCF7 cells; format: functional, cell-based
[6] = biological target: T1, Aurora kinase A (Homo sapiens, UniProt O14965); assay: Inhibition of Aurora A by ELISA; procedure, shortened: as §1
T1 sequence (O14965 whole entry): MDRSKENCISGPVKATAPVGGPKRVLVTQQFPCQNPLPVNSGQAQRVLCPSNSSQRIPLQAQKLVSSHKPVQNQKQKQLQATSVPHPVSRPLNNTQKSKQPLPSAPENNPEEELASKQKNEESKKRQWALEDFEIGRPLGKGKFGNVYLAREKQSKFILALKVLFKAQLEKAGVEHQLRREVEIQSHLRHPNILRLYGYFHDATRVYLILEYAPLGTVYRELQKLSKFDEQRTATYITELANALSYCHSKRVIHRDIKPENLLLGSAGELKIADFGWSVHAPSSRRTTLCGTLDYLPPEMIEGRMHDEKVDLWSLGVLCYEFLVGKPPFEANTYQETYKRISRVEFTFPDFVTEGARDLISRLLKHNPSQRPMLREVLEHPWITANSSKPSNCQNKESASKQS

[7] = Clearance in human microsome measured per mg of protein; format: ADME; details: microsomes
[8] = system: MCF7; assay: Induction of cell cycle arrest in human MCF7 cells assessed as accumulation at G2/M phase at 10 uM after 24 hrs by immunostaining; format: functional, cell-based
[9] = Clearance in mouse microsome measured per mg of protein; format: ADME, Liver; details: microsomes
[10] = Clearance in rat hepatocytes measured per 10^6 cells; format: ADME, cell-based, Liver, Hepatocyte
[11] = Aqueous solubility of the compound; format: physicochemical; details: buffer
[12] = biological target: Cytochrome P450 2C9 (Homo sapiens, UniProt P11712); assay: Inhibition of CYP2C9; format: ADME
[13] = biological target: Cytochrome P450 3A4 (Homo sapiens, UniProt P08684); assay: Inhibition of CYP3A4; format: ADME
[14] = biological target: Cytochrome P450 2D6 (Homo sapiens, UniProt P10635); assay: Inhibition of CYP2D6; format: ADME
[15] = biological target: hERG (KCNH2) (Homo sapiens, UniProt Q12809); assay: Inhibition of human ERG at 10 uM
Chain of hERG (KCNH2) (Q12809 whole entry): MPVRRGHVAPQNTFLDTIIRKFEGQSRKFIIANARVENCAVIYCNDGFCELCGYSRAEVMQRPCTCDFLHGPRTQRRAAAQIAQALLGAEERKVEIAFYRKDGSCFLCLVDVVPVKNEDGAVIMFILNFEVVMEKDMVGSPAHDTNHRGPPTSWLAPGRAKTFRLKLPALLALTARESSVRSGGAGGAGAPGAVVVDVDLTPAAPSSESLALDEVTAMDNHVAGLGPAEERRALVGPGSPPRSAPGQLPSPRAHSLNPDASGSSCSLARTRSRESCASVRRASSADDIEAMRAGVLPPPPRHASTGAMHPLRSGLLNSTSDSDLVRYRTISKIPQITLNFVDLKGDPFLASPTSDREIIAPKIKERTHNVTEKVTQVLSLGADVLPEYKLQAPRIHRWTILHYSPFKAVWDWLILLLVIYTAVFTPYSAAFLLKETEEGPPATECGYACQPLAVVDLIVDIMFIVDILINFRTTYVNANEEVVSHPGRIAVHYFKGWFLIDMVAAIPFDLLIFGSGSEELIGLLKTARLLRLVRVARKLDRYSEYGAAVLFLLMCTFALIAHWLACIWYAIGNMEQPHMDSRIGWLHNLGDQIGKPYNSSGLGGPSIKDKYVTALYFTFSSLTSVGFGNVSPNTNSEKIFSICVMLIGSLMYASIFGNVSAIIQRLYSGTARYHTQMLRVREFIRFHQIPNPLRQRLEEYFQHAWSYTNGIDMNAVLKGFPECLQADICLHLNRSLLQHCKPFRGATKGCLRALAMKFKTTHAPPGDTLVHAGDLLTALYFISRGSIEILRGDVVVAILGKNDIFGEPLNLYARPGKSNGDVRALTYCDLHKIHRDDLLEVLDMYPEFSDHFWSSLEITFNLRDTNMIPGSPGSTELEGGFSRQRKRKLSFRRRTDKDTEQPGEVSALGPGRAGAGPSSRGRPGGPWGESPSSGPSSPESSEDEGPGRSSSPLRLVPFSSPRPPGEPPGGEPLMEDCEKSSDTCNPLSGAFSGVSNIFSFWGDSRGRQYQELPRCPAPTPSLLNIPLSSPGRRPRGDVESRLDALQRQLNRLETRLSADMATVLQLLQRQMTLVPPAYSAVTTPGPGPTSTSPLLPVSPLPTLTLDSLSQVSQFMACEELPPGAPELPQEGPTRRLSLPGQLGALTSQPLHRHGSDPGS

Chain of Cytochrome P450 2C9 (P11712 whole entry): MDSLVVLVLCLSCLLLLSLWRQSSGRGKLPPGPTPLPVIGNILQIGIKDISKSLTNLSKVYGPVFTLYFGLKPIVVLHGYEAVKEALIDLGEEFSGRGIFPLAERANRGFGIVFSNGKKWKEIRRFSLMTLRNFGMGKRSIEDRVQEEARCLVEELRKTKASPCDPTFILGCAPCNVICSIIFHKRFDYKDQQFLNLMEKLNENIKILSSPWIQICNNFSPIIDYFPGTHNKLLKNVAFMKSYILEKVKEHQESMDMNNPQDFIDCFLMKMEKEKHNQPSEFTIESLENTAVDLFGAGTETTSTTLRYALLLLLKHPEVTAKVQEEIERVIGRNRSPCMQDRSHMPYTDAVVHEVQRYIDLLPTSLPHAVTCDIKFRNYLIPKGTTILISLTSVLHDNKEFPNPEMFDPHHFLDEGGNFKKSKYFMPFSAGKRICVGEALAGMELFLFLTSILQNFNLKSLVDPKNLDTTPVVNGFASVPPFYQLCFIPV
Chain of Cytochrome P450 2D6 (P10635 whole entry): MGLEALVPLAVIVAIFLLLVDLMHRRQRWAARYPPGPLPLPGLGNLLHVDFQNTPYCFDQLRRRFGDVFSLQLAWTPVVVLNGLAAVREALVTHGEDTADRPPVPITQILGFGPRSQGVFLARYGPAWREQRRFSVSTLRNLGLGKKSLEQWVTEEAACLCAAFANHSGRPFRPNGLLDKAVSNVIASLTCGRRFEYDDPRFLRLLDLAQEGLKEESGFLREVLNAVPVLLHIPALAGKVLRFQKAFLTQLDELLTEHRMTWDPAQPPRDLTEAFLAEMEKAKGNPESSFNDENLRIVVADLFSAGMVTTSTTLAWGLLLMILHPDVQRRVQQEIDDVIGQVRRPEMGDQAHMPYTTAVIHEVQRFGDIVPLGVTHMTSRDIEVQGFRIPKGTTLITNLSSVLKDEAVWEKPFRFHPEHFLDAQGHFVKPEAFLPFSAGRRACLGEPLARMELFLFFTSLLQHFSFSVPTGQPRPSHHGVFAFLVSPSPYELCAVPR
Chain of Aurora kinase B (Q96GD4 whole entry, the tested form may be a part): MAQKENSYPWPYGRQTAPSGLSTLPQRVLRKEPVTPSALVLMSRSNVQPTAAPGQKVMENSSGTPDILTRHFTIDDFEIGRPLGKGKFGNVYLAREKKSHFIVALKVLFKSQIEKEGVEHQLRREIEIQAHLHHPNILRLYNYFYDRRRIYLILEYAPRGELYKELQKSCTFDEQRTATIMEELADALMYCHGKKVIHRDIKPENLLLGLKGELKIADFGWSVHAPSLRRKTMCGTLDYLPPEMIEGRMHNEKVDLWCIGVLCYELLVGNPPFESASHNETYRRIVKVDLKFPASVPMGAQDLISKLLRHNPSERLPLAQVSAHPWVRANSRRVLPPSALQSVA
Chain of Cytochrome P450 3A4 (P08684 whole entry): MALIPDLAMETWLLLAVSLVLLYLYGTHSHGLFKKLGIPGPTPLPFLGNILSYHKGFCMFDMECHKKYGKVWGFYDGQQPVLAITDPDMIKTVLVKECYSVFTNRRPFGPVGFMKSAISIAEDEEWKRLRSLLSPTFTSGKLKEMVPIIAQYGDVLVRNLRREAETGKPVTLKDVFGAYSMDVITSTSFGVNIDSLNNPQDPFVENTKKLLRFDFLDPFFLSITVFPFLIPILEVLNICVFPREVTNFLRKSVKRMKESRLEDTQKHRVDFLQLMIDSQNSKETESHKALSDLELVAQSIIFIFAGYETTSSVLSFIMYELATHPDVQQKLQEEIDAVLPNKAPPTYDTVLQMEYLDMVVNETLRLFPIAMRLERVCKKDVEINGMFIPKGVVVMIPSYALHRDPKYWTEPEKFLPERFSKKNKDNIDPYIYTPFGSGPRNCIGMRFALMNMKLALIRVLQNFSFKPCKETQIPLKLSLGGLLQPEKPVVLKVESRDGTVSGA

SMILES	Selectivity ratio [1]	IC50 [2]	IC50 [3]	IC50 [4]	IC50 [5]	IC50 [6]	microsomal CLint [7]	Activity [8]	microsomal CLint [9]	hepatocyte CLint [10]	solubility [11]	IC50 [12]	IC50 [13]	IC50 [14]	inhibition at 10 µM [15]
Cc1cc(Nc2nn(-c3ccc(Cl)cc3)c(=O)c3ccccc23)n[nH]1	> 1000	0.82 µM	> 100 µM	2.2 µM	11.4 µM	0.093 µM									
Cc1cc(Nc2nn(-c3ccc(C(C)(C)C)cc3)c(=O)c3ccccc23)n[nH]1	> 1000	0.06 µM	> 50 µM		0.78 µM	0.24 µM									
Cc1cc(Nc2nn(CC(=O)c3ccc(C(F)(F)F)cc3)c(=O)c3ccccc23)n[nH]1	> 1000	> 30 µM	> 100 µM	> 30 µM	> 30 µM	0.72 µM									
Cc1ccc(-n2nc(Nc3cc[nH]n3)c3ccccc3c2=O)cc1	> 1000					1 µM									
Cc1cc(Nc2nn(Cc3ccccc3)c(=O)c3ccccc23)n[nH]1	> 1000	1.5 µM	> 100 µM	4.4 µM	12.6 µM		7.4 µL/min/mg	Active	28 µL/min/mg	2.4 µL/min/1e6 cells	1.9 µg/mL (≈ 5.73 µM)	42 µM	> 50 µM	> 50 µM	
Cc1cc(Nc2nn(CC(=O)c3ccccc3)c(=O)c3ccccc23)n[nH]1	> 1000	5.44 µM	> 100 µM	> 30 µM	> 30 µM	0.071 µM									
COc1cccc(C(=O)Cn2nc(Nc3cc(C)[nH]n3)c3ccccc3c2=O)c1	> 1000	2.7 µM	67 µM	> 30 µM	> 30 µM	0.1 µM									
Cc1cc(Nc2nn(Cc3csc(C)n3)c(=O)c3ccccc23)n[nH]1		4.18 µM	24 µM	> 30 µM	> 30 µM	0.12 µM									
Cc1cc(Nc2nn(C)c(=O)c3ccccc23)n[nH]1		5.2 µM	17 µM	> 30 µM	> 30 µM	0.27 µM									
CC(=O)Nc1ccc(Cn2nc(Nc3cc[nH]n3)c3ccccc3c2=O)cc1		> 30 µM	34 µM		> 30 µM										
O=c1c2ccccc2c(Nc2n[nH]c3ccccc23)nn1-c1ccccc1	> 1000					14 µM									
Cc1cc(Nc2nn(Cc3cc(F)ccc3F)c(=O)c3ccccc23)n[nH]1		0.57 µM	> 100 µM	3.8 µM	> 30 µM	0.025 µM									
Cc1ccc(-n2nc(Nc3cc(C)[nH]n3)c3ccccc3c2=O)cc1	> 1000	0.24 µM	> 100 µM	3.6 µM	> 30 µM	0.023 µM									
Cc1cc(Nc2nn(Cc3ccc(S(C)(=O)=O)cc3)c(=O)c3ccccc23)n[nH]1		1.7 µM	34 µM	4.5 µM	4.5 µM	0.056 µM									
Cc1cc(Nc2nn(C(C)C)c(=O)c3ccccc23)n[nH]1	> 1000	0.4 µM	30 µM	1.7 µM	1.6 µM	0.035 µM					7 µg/mL (≈ 24.7 µM)	> 50 µM	> 50 µM	> 50 µM	
Cc1cc(Nc2nn(Cc3cc(F)cc(F)c3)c(=O)c3ccccc23)n[nH]1	> 1000	0.5 µM	> 100 µM	2.3 µM	2.6 µM	0.049 µM									

SMILES	Selectivity ratio [1]	IC50 [2]	IC50 [3]	IC50 [4]	IC50 [5]	IC50 [6]	microsomal CLint [7]	Activity [8]	microsomal CLint [9]	hepatocyte CLint [10]	solubility [11]	IC50 [12]	IC50 [13]	IC50 [14]	inhibition at 10 µM [15]
Cc1cc(Nc2nn(Cc3ccc([N+](=O)[O-])cc3)c(=O)c3ccccc23)n[nH]1		1.4 µM	0.93 µM		> 30 µM	0.109 µM									
Cc1cc(Nc2nn(CC(F)(F)F)c(=O)c3ccccc23)n[nH]1	> 1000	1.8 µM	15 µM		4.5 µM	0.066 µM									
Cc1cc(Nc2nn(Cc3ccc(F)cc3)c(=O)c3ccccc23)n[nH]1	> 1000	1.4 µM	69 µM	17 µM	> 30 µM	0.014 µM									
Cc1cccc(-n2nc(Nc3cc(C)[nH]n3)c3ccccc3c2=O)c1	> 1000	2.3 µM	> 100 µM	3.2 µM	2.9 µM	0.024 µM									
COc1cccc(Cn2nc(Nc3cc(C)[nH]n3)c3ccccc3c2=O)c1	> 1000	0.66 µM	28 µM	3.6 µM	> 30 µM	0.036 µM									
COc1ccc(Cn2nc(Nc3cc(C)[nH]n3)c3ccccc3c2=O)cc1		1.2 µM	46 µM	4.2 µM	> 30 µM	0.032 µM									
Cc1cc(Nc2n[nH]c(=O)c3ccccc23)n[nH]1	> 1000		22 µM			0.65 µM									
Cc1cc(Nc2nn(-c3ccccc3)c(=O)c3ccccc23)n[nH]1									15.7 µL/min/mg	2.3 µL/min/1e6 cells	1.2 µg/mL (≈ 3.78 µM)	> 50 µM	> 50 µM	> 50 µM	20%
CC(=O)Nc1ccc(Cn2nc(Nc3cc(C)[nH]n3)c3ccccc3c2=O)cc1		4.2 µM	15 µM	> 30 µM	> 30 µM	0.093 µM									
COc1ccc(-n2nc(Nc3cc(C)[nH]n3)c3ccccc3c2=O)cc1		0.7 µM	> 100 µM	3.7 µM	3.6 µM	0.029 µM									
COc1ccc(C(=O)Cn2nc(Nc3cc(C)[nH]n3)c3ccccc3c2=O)cc1	> 1000	> 30 µM	> 100 µM	> 30 µM	> 30 µM	0.067 µM									
Cc1cc(Nc2nn(Cc3cccnc3)c(=O)c3ccccc23)n[nH]1		2.9 µM	12.7 µM	4.1 µM	13.4 µM	0.017 µM									
Cc1cc(Nc2nn(Cc3ccncc3)c(=O)c3ccccc23)n[nH]1		20.2 µM	27 µM	13 µM	> 30 µM	0.27 µM									
Cc1cc(Nc2nn(CC(C)C)c(=O)c3ccccc23)n[nH]1		1.1 µM	34 µM		4.2 µM	0.115 µM									
Cc1cc(Nc2nn(-c3ccc(F)cc3)c(=O)c3ccccc23)n[nH]1		0.8 µM	> 100 µM	1.6 µM	1.6 µM	0.037 µM									
